Experimental data: paper PMC5648746 (Clinical Pharmacokinetics, 2017)

Columns and labels:
[1] = after a high-calorie high-fat meal; cited from earlier work
[2] = Individual predicted exposure; type: in vivo, human; conditions: oral ixazomib; figure value with 95% CI
[3] = cited from earlier work
[4] = Population pharmacokinetic analysis; type: in vivo, human
Outline: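 Plasma from 755 adults with advanced haematologic or non-haematologic malignancies given oral (BSA-based or fixed) or IV (BSA-based) doses, weekly (28-day cycle) or twice-weekly (21-day cycle); sampled pre-dose and post-dose. LC-MS/MS with 13C9-labelled internal standard, linear 0.5–500 ng/mL. Three-compartment model, first-order absorption with lag; additive log-scale residual error; stepwise covariate selection, p = 0.01 plus ≥10% variance reduction.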

[5] = single oral dose of radio-labelled ixazomib, five patients with advanced cancer; cited from earlier work
[6] = previous population PK analysis, four phase I studies; cited from earlier work
[7] = test system: human cDNA-expressed CYP isozymes; conditions: clinically relevant ixazomib concentrations; cited from earlier work
[8] = test system: patients with multiple myeloma; conditions: ixazomib plus lenalidomide-dexamethasone vs placebo plus lenalidomide-dexamethasone, TOURMALINE-MM1; cited from earlier work
[9] = cited from earlier work; remark: listed apart in the source
[10] = Western patients, weekly dose; cited from earlier work
[11] = typical (population) parameter estimates

## CC(C)C[C@H](NC(=O)CNC(=O)c1cc(Cl)ccc1Cl)B(O)O [ixazomib]
[1]
  Reduction in peak plasma concentration with food: 69%
  Reduction in total systemic exposure (AUC) with food: 28%
[2]
  Percent change in mean AUC∞, Asian race relative to White race: 35%
[3]
  Dose dependence of exposure (AUC): dose-proportional increases in exposure
[3]; once-weekly repeat-dose administration
  Accumulation ratio for AUC: approximately 2
[3]; post-dose, oral
  Median time to maximum plasma concentration: 1 h
[4]; % coefficient of variation
  Inter-individual variability on log CL: 44%
  Inter-individual variability on log F: 73%
  Inter-individual variability on log V4: 79%
[4]; BSA 1.5 m^2 vs median 1.87 m^2
  Change in V4 at the 5th percentile of BSA relative to median BSA: −37%
[4]; BSA 2.25 m^2 vs median 1.87 m^2
  Change in V4 at the 95th percentile of BSA relative to median BSA: +46%
[4]; BSA had a small effect on V4
  Impact of BSA on CL: did not impact CL
[4]; age 23–91 years
  Effect of age on ixazomib PK parameters: not found to have a clinically relevant effect
[4]; coefficient of correlation
  Correlation between log CL and log F (random effects): 82%
[4]; covariate coefficient of power function
  Impact of BSA on V4 (V4[BSA]), estimate: 2.06
[4]; final model
  Absorption lag time (TLAG), untransformed parameter: 13 min
  Absorption rate constant (Ka), untransformed parameter: 0.34 h⁻¹
  Volume of the first peripheral compartment (V3), untransformed parameter: 309 L
[4]; final model, at median BSA
  Volume of the second peripheral compartment (V4), untransformed parameter: 205 L
[4]; mild or moderate renal impairment (CrCl 30–90 mL/min), mild hepatic impairment
  Impact of CrCl and total bilirubin on ixazomib pharmacokinetics: neither CrCl nor total bilirubin had any clinically relevant impact
[4]; raw NONMEM estimate, log scale
  Absorption rate constant (log Ka), estimate: −1.09
  Volume of the first peripheral compartment (log V3), estimate: 5.73
  Volume of the second peripheral compartment (log V4), estimate: 5.32
[4]; [11]
  Population estimate of steady-state volume of distribution: 527 L
  Population estimate of t1/2,γ: 9.35 days
[5]
  Administered radioactivity excreted in feces: 22%
  Administered radioactivity excreted in urine: 62%
[6]
  Estimated absolute bioavailability: 60%
[7]
  Contribution of specific CYP isozymes to ixazomib metabolism: no specific CYP isozyme predominantly contributed
[8]
  Improvement in progression-free survival: 35%
[9]; co-administration of strong pleiotropic PXR-mediated inducer rifampin
  Decrease in systemic exposure (AUC) of ixazomib with rifampin: 74%
[9]; controlled phase I clinical study
  Effect of the strong CYP3A inhibitor clarithromycin on ixazomib pharmacokinetics: absence of an effect
[10]
  Maximum tolerated dose: 5.5 mg
